STAT3 act = IL-6 driven STAT3 reporter potentiators, primary screen, U3A cells, luciferase, luminescence, MLSCN library; IL-6 STAT3-luciferase reporter; 100% = signal with IL-6 EC80 alone; activation (% of control), % at 5.6 µM; hit rate 0.91% among 190,000; AID 871, 2007;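 active = activation above the screen-wide mean of compound activation plus 3 SD, cut at about 130% in these data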
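Material: STAT3-luciferase reporter U3A cells; Probe or stimulus: IL-6 (33 ng/mL); Incubation: compound pre-incubation 1 h before IL-6, then 6 h stimulation at 37 °C; Technique: luminescence from STAT3-driven luciferase reporter; Evaluation: % activation versus median of IL-6-stimulated wells; Controls: IL-6-only high control.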
KCC2 mod = KCC2 cotransporter modulators, thallium flux, primary screen, cell-based, HEK293 KCC2, FluoZin-2 fluorescence, MLSMR; Solute carrier family 12 member 5 (Homo sapiens), Q9H2X9; KCC2 cells, thallium flux FluoZin-2 fluorescence; B-score of Tl+ flux slope (higher = more flux/activation; lower = inhibition) at 10 µM; hit rate 2.2% among 190,000; AID 1456, 2008;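 active = thallium flux slope and its plate-corrected score both differing from the plate sample mean at a set confidence after two filtering rounds, in either direction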;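 note: slope of fluorescence scaled to starting intensity during 10 to 20 s after thallium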
Target sequence (Q9H2X9 whole entry, looked up): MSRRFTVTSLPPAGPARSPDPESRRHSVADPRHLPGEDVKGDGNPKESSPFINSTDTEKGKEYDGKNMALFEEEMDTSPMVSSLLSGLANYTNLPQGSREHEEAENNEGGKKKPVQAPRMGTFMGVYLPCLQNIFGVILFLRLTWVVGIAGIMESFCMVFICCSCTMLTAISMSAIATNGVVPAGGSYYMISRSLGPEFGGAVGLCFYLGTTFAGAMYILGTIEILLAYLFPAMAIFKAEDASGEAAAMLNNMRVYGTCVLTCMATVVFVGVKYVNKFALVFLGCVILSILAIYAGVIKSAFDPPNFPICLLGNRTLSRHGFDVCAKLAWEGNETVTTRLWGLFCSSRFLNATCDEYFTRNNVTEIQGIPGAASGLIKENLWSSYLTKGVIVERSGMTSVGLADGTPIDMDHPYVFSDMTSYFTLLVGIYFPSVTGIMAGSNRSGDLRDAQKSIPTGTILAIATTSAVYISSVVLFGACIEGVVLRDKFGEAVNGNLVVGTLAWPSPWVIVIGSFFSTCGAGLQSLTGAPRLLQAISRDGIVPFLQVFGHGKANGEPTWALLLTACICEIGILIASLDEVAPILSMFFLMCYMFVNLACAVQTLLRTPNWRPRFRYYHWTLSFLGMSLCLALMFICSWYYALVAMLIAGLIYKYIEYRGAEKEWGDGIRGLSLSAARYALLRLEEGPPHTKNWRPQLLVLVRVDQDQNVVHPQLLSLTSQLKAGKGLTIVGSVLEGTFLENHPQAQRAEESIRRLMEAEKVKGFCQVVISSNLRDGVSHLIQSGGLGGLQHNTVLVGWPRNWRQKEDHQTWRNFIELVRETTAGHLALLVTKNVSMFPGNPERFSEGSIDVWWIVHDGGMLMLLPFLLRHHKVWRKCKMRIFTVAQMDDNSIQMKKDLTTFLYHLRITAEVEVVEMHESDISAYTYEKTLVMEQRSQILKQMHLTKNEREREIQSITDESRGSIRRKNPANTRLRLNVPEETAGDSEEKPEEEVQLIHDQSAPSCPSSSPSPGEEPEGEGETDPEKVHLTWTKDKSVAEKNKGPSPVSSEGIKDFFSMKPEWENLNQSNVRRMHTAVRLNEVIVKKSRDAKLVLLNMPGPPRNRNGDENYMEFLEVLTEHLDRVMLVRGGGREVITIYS
HSV replic up = enhancers of HSV replication in host cells, fold increase, host cell viability | hit rate 0.005% among 220,000 | AID 1956, 2009 | maximum fold increase | HSV replication augmentation in cells; in the data active = maximum fold increase above about 1.5; inconclusive = no clear call, values can overlap the other calls; tested in PC3 cells
STAT3 blocker = IL-6 driven STAT3 reporter inhibitors, primary screen, U3A cells, luciferase, luminescence, MLSCN library; hit rate 0.89% among 190,000; IL-6 STAT3-luciferase reporter; host cell line lacks STAT1; inhibition, % at 5.5 µM;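 active = inhibition above the mean inhibition across all screened compounds plus 3 SD, cut at about 44% in these data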
STAT1 act = STAT1 signaling activators, primary screen, cell-based, HTS, luciferase reporter; activation (% of control), % at 5.5 µM; hit rate 2.6% among 200,000; NIH 3T3 STAT1-luciferase reporter, IFN-gamma, luminescence; 100% = IFN-gamma alone, no compound;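 active = activation above the screen-wide mean activation plus 3 SD, cut at about 130% in these data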
STAT1 inh = STAT1 signaling inhibitors, primary screen, cell-based, HTS, luciferase reporter; inhibition, % at 5.5 µM; NIH 3T3 STAT1-luciferase reporter, IFN-gamma, luminescence; hit rate 0.35% among 200,000;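 active = inhibition above a set limit, the mean inhibition across all tested compounds plus 3 SD, cut at about 34% in these data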
KCC2 sec1 = KCC2 modulators in sodium-free buffer, confirmation, cell-based, HEK293 KCC2, thallium flux, secondary assay | AID 1713, 2009 | shares compounds with KCC2 mod | hit rate 15% among 3,700 | normalised thallium flux (F/F0 slope) at 10 µM | FluoZin2 fluorescence; stronger effect = higher value;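 active = thallium flux slope above the same plate's solvent-only control mean plus 3 SD; inconclusive = the two replicate wells disagree; inactive = no significant difference from solvent-only control wells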
KCC2 bumet counter = thallium flux persisting under bumetanide in KCC2 cells, confirmation, counter-screen for KCC2 modulator project, cell-based, HEK293 KCC2, FluoZin2, secondary assay 3; shares compounds with KCC2 mod; HEK293-KCC2 + bumetanide/ouabain; stronger effect = higher value; normalized thallium flux at 10 µM; hit rate 49% among 3,700;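 active = thallium entry rate above the same plate's blocked-transporter control wells by more than 3 SD; inconclusive = the two repeat wells disagree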;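 note: raw slope of fluorescence over initial fluorescence between 10 and 20 s after thallium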
KCC2 secondary2 = KCC2 modulators without ouabain present, confirmation, cell-based, HEK293 KCC2, thallium flux, FluoZin2, secondary assay 2. normalized thallium flux at 10 µM. hit rate 23% among 3,700. thallium flux FluoZin2 fluorescence; actives lie on both sides; F/F0 rise rate, 10–20 s post-thallium. AID 1715, 2009. shares compounds with KCC2 mod;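 active = thallium flux slope more than 3 SD above or below the plate's solvent-only control mean, mostly below; inconclusive = the two repeat wells disagreed; inactive = no significant shift from solvent-only controls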
HEK counter1 = thallium flux modulation in parental HEK cells, confirmation, counter-screen for KCC2 modulator project, cell-based, counterscreen 1; HEK293 parental cells, thallium flux FluoZin2, ouabain; baseline-ratio fluorescence slope, 10–20 s after thallium; thallium flux rate (normalised fluorescence) at 10 µM; shares compounds with KCC2 mod; hit rate 46% among 3,700;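 active = thallium flux rate significantly above the same plate's solvent-only control wells, beyond their mean plus 3 SD; inconclusive = the two replicate wells gave conflicting results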
KCC2 retest ouab = KCC2 inhibitors and activators, ouabain retest, confirmation, HEK-KCC2 cells; shares compounds with KCC2 mod; HEK293-KCC2, thallium flux FluoZin2 fluorescence; bidirectional: low = inhibitor, high = activator; raw Tl+ flux slope (below DMSO = inhibition, above = activation) at 10 µM; hit rate 48% among 3,700;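 active = thallium flux slope beyond 3 SD from same-plate DMSO control mean in most replicates, usually higher, sometimes lower; inconclusive = repeat tests gave conflicting results; inactive = no significant difference from controls in most replicates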;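 note: slope of initial-normalized fluorescence between seconds 10 and 20 after thallium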
HEK293 Tl flux2 = native HEK Tl+ uptake effects, second counter-screen – HEK cells, counterscreen 2, counter-screen for KCC2 modulator project, confirmation; shares compounds with KCC2 mod; HEK293 parental, thallium flux FluoZin-2 fluorescence slope; thallium flux slope at 10 µM; hit rate 33% among 3,700; AID 1718, 2009;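 active = thallium flux slope above the same plate's solvent-control mean plus 3 SD in both duplicate wells; inconclusive = duplicate wells that disagreed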;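 note: run without ouabain in cells lacking the KCC2 cotransporter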
Of the large screens only hits and unclear results are named; the others gave an inactive call (follow-up assays come after a bar, where shown). The list is not random: actives were taken first. Their share in the collection is about 5.5%.

Cc1sc(CO)c(Sc2ccccc2)c1C(=O)O	none (no result: HSV replic up)
COc1ccc(N2C(=S)N=C(Nc3cccc(C)c3)C23CCCCC3)cc1	KCC2 mod 4.32 | KCC2 sec1 inactive | KCC2 bumet counter 0.0112 | KCC2 secondary2 inactive | HEK counter1 0.0106 | KCC2 retest ouab inactive | HEK293 Tl flux2 0.0113
CCC(C)(C)C1CCC(=NNC(=S)Nc2cccnc2)CC1 (centres undefined)	KCC2 mod 24 | KCC2 sec1 inactive | KCC2 bumet counter 0.039 | KCC2 secondary2 inactive | HEK counter1 0.022 | KCC2 retest ouab 0.042 | HEK293 Tl flux2 0.013
COc1ccc(Nc2nc(-c3cc4cccc(OC)c4oc3=O)cs2)cc1	none
C=C(C)Cn1c(N2CCC(Cc3ccccc3)CC2)nc2c1c(=O)[nH]c(=O)n2C	KCC2 mod -3.58 | KCC2 sec1 inactive | KCC2 bumet counter 0.00585 | KCC2 secondary2 0.0237 | HEK counter1 inactive | KCC2 retest ouab 0.0164 | HEK293 Tl flux2 inactive
N#C/C(=N\Nc1ccc(Cl)c(Cl)c1)C(=O)C1CC1	KCC2 mod -6 (no result: STAT3 act, STAT3 blocker, STAT1 act, STAT1 inh) | KCC2 sec1 inactive | KCC2 bumet counter inactive | KCC2 secondary2 0.023 | HEK counter1 0.004 | KCC2 retest ouab 0.012 | HEK293 Tl flux2 0.0074
N#Cc1c(NC(=O)CSc2nc(N)cc(=O)[nH]2)sc2c1CCCC2	none
CC(C)CCNC(=O)Cc1csc(-c2ccccc2)n1	none
NNc1nc2ccc(Cl)cc2s1	none
O=C(N=Nc1ccc(NOC(=O)c2ccccc2Br)cc1)c1ccccc1O	KCC2 mod 4.19 | KCC2 sec1 inactive | KCC2 bumet counter 0.0209 | KCC2 secondary2 inactive | HEK counter1 0.0131 | KCC2 retest ouab inconclusive | HEK293 Tl flux2 inactive
CCOC(=O)Nc1sc2c(c1C(N)=O)CCC(C)C2 (centres undefined)	none
CC1=CC(C)(C)n2c(O)c(N=NC(N)=S)c3cc(C)cc1c32	KCC2 mod 8.7 | KCC2 sec1 0.0124 | KCC2 bumet counter 0.033 | KCC2 secondary2 inactive | HEK counter1 0.0164 | KCC2 retest ouab inconclusive | HEK293 Tl flux2 0.0109
CCCOc1ccc(C2C(=O)N(C3CCCCC3)CC(=O)N2CCCOCC)cc1OC (centres undefined)	none (no result: KCC2 mod, HSV replic up) | KCC2 sec1 inactive | KCC2 bumet counter inactive | KCC2 secondary2 inactive | HEK counter1 inactive | KCC2 retest ouab inactive | HEK293 Tl flux2 inactive
Cc1cc(-c2csc(NC(=O)c3ccc(C#N)cc3)n2)c(C)n1Cc1ccco1	none
COc1ccc(/C=N/n2cnnc2SCCO)cc1OC	none (no result: KCC2 mod)
O=C(O)CCCCCN=Cc1c(O)c2ccccc2oc1=O	none
CCCNC(=S)N1CC2(C)CN(C(=O)C(=O)OC)CC(C)(C1)C2=O	none
CCOc1cccc(/C=N/Nc2nc(N3CCCC3)nc(N3CCCC3)n2)c1O	KCC2 mod -4.46 (no result: STAT3 act, STAT3 blocker, STAT1 act, STAT1 inh) | KCC2 sec1 inactive | KCC2 bumet counter inactive | KCC2 secondary2 inactive | HEK counter1 inactive | KCC2 retest ouab inactive | HEK293 Tl flux2 0.0112
CCOC(=O)c1c(NC(=S)NCc2ccccc2)sc2c1CCN(C(=O)OCC)C2	KCC2 mod 4.74 (no result: STAT3 act, STAT3 blocker, STAT1 act, STAT1 inh) | KCC2 sec1 inconclusive | KCC2 bumet counter 0.0251 | KCC2 secondary2 inactive | HEK counter1 0.0137 | KCC2 retest ouab inactive | HEK293 Tl flux2 0.0116
CC(C)CN1C(=O)/C(=C/c2ccco2)NC1=S	KCC2 mod 53.1 (no result: HSV replic up) | KCC2 sec1 inactive | KCC2 bumet counter 0.0146 | KCC2 secondary2 inactive | HEK counter1 0.0583 | KCC2 retest ouab 0.0338 | HEK293 Tl flux2 0.018
O=C(CCS(=O)(=O)Cc1ccccc1)Nc1nc2c(s1)CCCC2	none (no result: KCC2 mod) | KCC2 sec1 inactive | KCC2 bumet counter inactive | KCC2 secondary2 0.0224 | HEK counter1 inactive | KCC2 retest ouab inconclusive | HEK293 Tl flux2 inactive
N#C/C(=C\c1ccc(OC(=O)c2ccc(Cl)s2)cc1)c1nc2ccccc2[nH]1	HSV replic up inconclusive
C(=C\c1ccccc1)/CN1CCN(Cc2ccc3c(c2)OCCO3)CC1	KCC2 mod 3.4 | KCC2 sec1 inactive | KCC2 bumet counter inactive | KCC2 secondary2 inactive | HEK counter1 inactive | KCC2 retest ouab inactive | HEK293 Tl flux2 inactive
O=C(/C=C/Nc1ccccc1C(F)(F)F)c1ccco1	none
CCOC(=O)C1CCCN(C/C(O)=C(\C#N)c2nc(-c3ccc(Cl)cc3)cs2)C1 (centres undefined)	KCC2 mod -3.5 | KCC2 sec1 inactive | KCC2 bumet counter inactive | KCC2 secondary2 0.024 | HEK counter1 inactive | KCC2 retest ouab 0.018 | HEK293 Tl flux2 inactive
CC1=C(C(=O)OCc2ccccc2)C(c2ccco2)C2=C(CC(C)(C)CC2=O)N1 (centres undefined)	KCC2 mod -4.32 | KCC2 sec1 inconclusive | KCC2 bumet counter inactive | KCC2 secondary2 inactive | HEK counter1 inactive | KCC2 retest ouab 0.0502 | HEK293 Tl flux2 inconclusive
O=C(CCCN1C(=O)c2cccc3cccc(c23)C1=O)N1CCc2ccccc2C1	KCC2 mod -4.1 | KCC2 sec1 inactive | KCC2 bumet counter inconclusive | KCC2 secondary2 0.024 | HEK counter1 0.0058 | KCC2 retest ouab 0.012 | HEK293 Tl flux2 inactive
O=C(Nc1cccc([N+](=O)[O-])c1)c1ccc(N2CCCC2=O)cc1	none

Screening results deposited in PubChem by several laboratories.
